Reference: ChEMBL document CHEMBL1136049, “Synthesis of syn- and anti-1-amino-3-[18F]fluoromethyl-cyclobutane-1-carboxylic acid (FMACBC), potential PET ligands for tumor detection” (J Med Chem, 2002)

Columns and labels:
[1] = species: Rattus norvegicus; assay: Radioactivity distribution in pancreas of tumor-bearing fischer rat after injection of syn-[18F]-FMACBC after 5 min; type: ADME, organism-based; details: in vivo
How it was run: (§1)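 Male Fischer 344 rats with intracranial 9L gliosarcoma (4 × 10^4 cells stereotaxically implanted; used 17–19 days after implantation). About 35 μCi tracer in 0.3 mL sterile water was given by tail vein to awake, restrained rats. Rats were killed at 5, 60 or 120 min. Tissues, tumor and contralateral brain were weighed and gamma counted, decay-corrected, and expressed as %ID/g; n = 3–5 per time point.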

[2] = species: Rattus norvegicus; assay: Radioactivity distribution in lungs of normal fischer rat after injection of syn-[18F]-FMACBC after 5 min.; type: ADME, organism-based, Lung; details: in vivo
How it was run: (§2)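 Normal male Fischer 344 rats (200–250 g) were anesthetised with ketamine:xylazine i.m. and given about 85 μCi tracer in 0.3 mL sterile water via a tail vein catheter. Groups of four were killed at 5, 30, 60 and 120 min. Selected tissues were weighed and gamma counted with dose standards, decay-corrected, and expressed as mean %ID/g.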

[3] = species: Rattus norvegicus; assay: Radioactivity distribution in kidney of normal fischer rat after injection of anti-[18F]FMACBC after 30 min.; type: ADME, organism-based; details: in vivo, 0.5 h
How it was run: (§3)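 Male Fischer 344 rats (200–250 g), normal, fed ad libitum, given ~85 μCi of 18F tracer in 0.3 mL sterile water IV through a tail vein catheter. Anesthesia was ketamine:xylazine IM. Groups of four were killed at 5, 30, 60 and 120 min. Tissues were weighed and gamma-counted against dose standards, decay-corrected, and expressed as mean % injected dose per gram.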

[4] = species: Rattus norvegicus; assay: Radioactivity distribution in muscle of normal fischer rat after injection of syn-[18F]-FMACBC after 120 min.; type: ADME, organism-based, Muscle tissue; details: in vivo, 2 h; how it was run: as §2
[5] = species: Rattus norvegicus; assay: Radioactivity distribution in brain of normal fischer rat after injection of syn-[18F]-FMACBC after 120 min.; type: ADME, organism-based; details: in vivo, 2 h; how it was run: as §3
[6] = species: Rattus norvegicus; assay: Radioactivity distribution in pancreas of tumor-bearing fischer rat after injection of anti-[18F]FMACBC after 60 min; type: ADME, organism-based; details: in vivo, 1 h; how it was run: as §1
[7] = species: Rattus norvegicus; assay: Radioactivity distribution in kidney of tumor-bearing fischer rat after injection of syn-[18F]-FMACBC after 60 min; type: ADME, organism-based; details: in vivo, 1 h
How it was run: (§4)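 Male Fischer 344 rats carrying intracranial rat 9L gliosarcoma, made by stereotaxic injection of 4 × 10^4 cells 17–19 days before. Awake restrained rats received ~35 μCi of 18F tracer in 0.3 mL sterile water IV by tail vein and were killed at 5, 60 or 120 min, n = 3–5. Tissues were weighed, gamma-counted, decay-corrected and expressed as % injected dose per gram.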

[8] = species: Rattus norvegicus; assay: Radioactivity distribution in testis of normal fischer rat after injection of syn-[18F]-FMACBC after 30 min.; type: ADME, organism-based; details: in vivo, 0.5 h; how it was run: as §2
[9] = species: Rattus norvegicus; assay: Radioactivity distribution in liver of tumor-bearing fischer rat after injection of syn-[18F]-FMACBC after 120 min; type: ADME, organism-based; details: in vivo, 2 h; how it was run: as §1
[10] = species: Rattus norvegicus; assay: Radioactivity distribution in liver of normal fischer rat after injection of syn-[18F]-FMACBC after 30 min.; type: ADME, organism-based; details: in vivo, 0.5 h; how it was run: as §3
[11] = species: Rattus norvegicus; assay: Radioactivity distribution in blood of normal fischer rat after injection of anti-[18F]FMACBC after 120 min.; type: ADME, organism-based; details: in vivo, 2 h; how it was run: as §3
[12] = species: Rattus norvegicus; assay: Radioactivity distribution in bone of normal fischer rat after injection of syn-[18F]-FMACBC after 30 min.; type: ADME, organism-based, Bone element; details: in vivo, 0.5 h; how it was run: as §3
[13] = species: Rattus norvegicus; assay: Radioactivity distribution in heart of tumor-bearing fischer rat after injection of syn-[18F]-FMACBC after 5 min; type: ADME, organism-based; details: in vivo; how it was run: as §4
[14] = species: Rattus norvegicus; assay: Radioactivity distribution in brain of normal fischer rat after injection of anti-[18F]FMACBC after 60 min.; type: ADME, organism-based; details: in vivo, 1 h; how it was run: as §3
[15] = species: Rattus norvegicus; assay: Radioactivity distribution in lung of tumor-bearing fischer rat after injection of anti-[18F]FMACBC after 5 min; type: ADME, organism-based; details: in vivo; how it was run: as §1
[16] = species: Rattus norvegicus; assay: Radioactivity distribution in lung of tumor-bearing fischer rat after injection of syn-[18F]-FMACBC after 120 min; type: ADME, organism-based; details: in vivo, 2 h; how it was run: as §1
[17] = species: Rattus norvegicus; assay: Radioactivity distribution in heart of normal fischer rat after injection of syn-[18F]-FMACBC after 60 min.; type: ADME, organism-based; details: in vivo, 1 h; how it was run: as §3
[18] = species: Rattus norvegicus; assay: Radioactivity distribution in muscle of normal fischer rat after injection of syn-[18F]-FMACBC after 60 min.; type: ADME, organism-based, Muscle tissue; details: in vivo, 1 h; how it was run: as §2

In the case of `N[C@]1(C(=O)O)C[C@@H](CF)C1`, the ID/g [1] is reported as 3.19%, the ID/g [2] is reported as 0.75% and the ID/g [3] is reported as 0.67%. It also gave an ID/g [4] of 0.6%, an ID/g [5] of 0.21% and an ID/g [6] of 2.48%. For the same compound, the ID/g [7] was 0.42%, the ID/g [8] was 0.29% and the ID/g [9] was 0.25%. The ID/g [10] was 0.37%, the ID/g [11] was 0.31% and the ID/g [12] was 0.32%. The ID/g [13] was 0.52%, the ID/g [14] was 0.25% and the ID/g [15] was 0.55%. It also gave an ID/g [16] of 0.26%, an ID/g [17] of 0.64% and an ID/g [18] of 0.61%.
